The source of these data is article PMC9643279 (Acta Pharmaceutica Sinica. B, 2022).

The target in test [1] is T1, PGK1 (Homo sapiens, UniProt P00558).
T1 sequence (P00558 1-417): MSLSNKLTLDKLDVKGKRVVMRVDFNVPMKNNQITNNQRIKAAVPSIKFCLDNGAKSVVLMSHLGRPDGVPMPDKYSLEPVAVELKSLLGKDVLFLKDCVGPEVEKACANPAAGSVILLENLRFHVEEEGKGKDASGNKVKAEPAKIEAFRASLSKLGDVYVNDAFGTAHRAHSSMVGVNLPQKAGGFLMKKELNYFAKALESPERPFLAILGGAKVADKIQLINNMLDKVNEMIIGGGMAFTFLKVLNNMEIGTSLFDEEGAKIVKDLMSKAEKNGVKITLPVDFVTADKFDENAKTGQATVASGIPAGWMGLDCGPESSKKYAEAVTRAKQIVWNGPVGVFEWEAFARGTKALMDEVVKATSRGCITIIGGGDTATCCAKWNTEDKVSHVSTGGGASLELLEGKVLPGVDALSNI
As to the kind of experiment: PGK1 and GAPDH coupled enzyme assay, IC50 determination. The format is biochemical. The method, boiled down:
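His-tagged PGK1 was expressed from pET28a in E. coli BL21(DE3) pLysS (0.4 mmol/L IPTG, 3 h) and nickel-purified. PGK1 at 0.4 nmol/L was preincubated with test compound (DMSO, various concentrations) for 10 min at room temperature with shaking. OD340 was read every 15 s for 15 min at 37 °C; V0 came from the first 3 min, and inhibition was expressed as % of the DMSO V0.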

For test [2], the target named is T1, PGK1. As to the kind of experiment: Steady-state kinetic assay in the presence of gradient compound concentrations. Type of test: biochemical.
For test [3], the target named is T1, PGK1. As to the kind of experiment: Protein thermal shift assay. The format is binding. Conditions: Figs. S1I-J. Summed up: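 Recombinant PGK1 at 3 μmol/L was mixed with 5× SYPRO Orange and test compound or DMSO in 20 μL of 50 mmol/L HEPES pH 7.4, 150 mmol/L NaCl, 1 mmol/L DTT. Fluorescence was followed during thermal melting in a real-time PCR instrument, and Tm was derived with the instrument's thermal-shift software.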

Test [4] relates to LPS-induced IL-1β, IL-6, TNFα. Conditions: cited from earlier work; for pro-inflammatory cytokine production: PKM2-targeted compounds.
Test [5] has as its system PGK1. Conditions: read-out: IC50 (reported); reported as a PGK1 inhibitor; cited from earlier work.

As to `c1cc(-c2cnn3cc(-c4ccc(OCCN5CCCCC5)cc4)cnc23)ccn1` [dorsomorphin], on PGK1 [1], the IC50 (in general, the midpoint of a concentration-inhibition curve) is 6.72 µM.
Turning to `CCOC(=O)c1nc2cc(Cl)c(Cl)cc2nc1N1CCCN(C(=O)CC)CC1` [LTP-10, ethyl 6,7-dichloro-3-(4-propionyl-1,4-diazepan-1-yl)quinoxaline-2-carboxylate], on PGK1 [1], the IC50 came out at 2.3 µM. The inhibition constant (Ki) (commonly the dissociation constant of the complex between target and ligand, obtained from inhibition or displacement) on PGK1 [2] (Ki, ATP competitive, varying ATP, saturating 3-PG, competitive model) is 2590 ± 10 nM. Also, the “mode of inhibition versus ATP” value at PGK1 [2] (Km of ATP increases, Vmax unchanged) is listed as “ATP competitive inhibitor”. The “mode of inhibition versus 3-PG” value on PGK1 [2] (Vmax decreases, Km of 3-PG unchanged) is “noncompetitive inhibition”. Moreover, at PGK1 [3], the PGK1 thermal stability result is reported as “stabilized”.
Turning to `OCC1OC(O)CC(O)C1O` (stereo not shown) [Compound 2-DG], in test [4] (previous studies), the “LPS-induced IL-1β” value was “blocks”; the “transcription of IL-6 and TNFα” value was “unaffected”.
Turning to `Cn1c2cc([S+](C)[O-])sc2c2cnn(Cc3cccc(N)c3)c(=O)c21` (stereo not shown) [TEPP-46], in test [4], the pro-inflammatory cytokine production result is on record as “only inhibit IL-1β production”.
`CC(C)[C@H](CO)Nc1nc(Nc2cccc(Cl)c2)c2ncn(C(C)C)c2n1` [purvalanol A]: the IC50 on PGK1 [1] is 1.96 µM; in the test on PGK1 [5], 2500 nM.
Take `CN(C)C(=O)CCSC(SCCC(=O)O)c1cccc(/C=C/c2ccc3ccc(Cl)cc3n2)c1` (stereo not shown) [MK-571]: the IC50 against PGK1 [1] came out at 25.2 µM.
For `Nc1cccc(S(=O)(=O)N2CCCN(S(=O)(=O)c3ccc4c(c3)OCCO4)CC2)c1` [DASA-58], the pro-inflammatory cytokine production entry in test [4] was “only inhibit IL-1β production”.
